Assay results: ChEMBL document CHEMBL1141219, “Chemoenzymatic synthesis of a series of 4-substituted glutamate analogues and pharmacological characterization at human glutamate transporters subtypes 1-3” (J Med Chem, 2005)

B1: Excitatory amino acid transporter 1 (Homo sapiens), P43003 (protein)
chain: MTKSNGEEPKMGGRMERFQQGVRKRTLLAKKKVQNITKEDVKSYLFRNAFVLLTVTAVIVGTILGFTLRPYRMSYREVKYFSFPGELLMRMLQMLVLPLIISSLVTGMAALDSKASGKMGMRAVVYYMTTTIIAVVIGIIIVIIIHPGKGTKENMHREGKIVRVTAADAFLDLIRNMFPPNLVEACFKQFKTNYEKRSFKVPIQANETLVGAVINNVSEAMETLTRITEELVPVPGSVNGVNALGLVVFSMCFGFVIGNMKEQGQALREFFDSLNEAIMRLVAVIMWYAPVGILFLIAGKIVEMEDMGVIGGQLAMYTVTVIVGLLIHAVIVLPLLYFLVTRKNPWVFIGGLLQALITALGTSSSSATLPITFKCLEENNGVDKRVTRFVLPVGATINMDGTALYEALAAIFIAQVNNFELNFGQIITISITATAASIGAAGIPQAGLVTMVIVLTSVGLPTDDITLIIAVDWFLDRLRTTTNVLGDSLGAGIVEHLSRHELKNRDVEMGNSVIEENEMKKPYQLIAQDNETEKPIDSETKM
B2: Excitatory amino acid transporter 3 (Homo sapiens), P43005 (protein)
chain: MGKPARKGCEWKRFLKNNWVLLSTVAAVVLGITTGVLVREHSNLSTLEKFYFAFPGEILMRMLKLIILPLIISSMITGVAALDSNVSGKIGLRAVVYYFCTTLIAVILGIVLVVSIKPGVTQKVGEIARTGSTPEVSTVDAMLDLIRNMFPENLVQACFQQYKTKREEVKPPSDPEMNMTEESFTAVMTTAISKNKTKEYKIVGMYSDGINVLGLIVFCLVFGLVIGKMGEKGQILVDFFNALSDATMKIVQIIMCYMPLGILFLIAGKIIEVEDWEIFRKLGLYMATVLTGLAIHSIVILPLIYFIVVRKNPFRFAMGMAQALLTALMISSSSATLPVTFRCAEENNQVDKRITRFVLPVGATINMDGTALYEAVAAVFIAQLNDLDLGIGQIITISITATSASIGAAGVPQAGLVTMVIVLSAVGLPAEDVTLIIAVDWLLDRFRTMVNVLGDAFGTGIVEKLSKKELEQMDVSSEVNIVNPFALESTILDNEDSDTKKSYVNGGFAVDKSDTISFTQTSQF

Tests used:
[1] = substrate: N[C@@H](C[C@@H](O)C(=O)O)C(=O)O; assay: (§1) Binding affinity to human EAAT1 expressed in HEK293 cells in FMP (FLPR) assay; format: functional, cell-based
Outline: (§2)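 HEK293 cells stably expressing the human transporter, seeded on poly-D-lysine plates in DMEM with 10% dialyzed FBS and G-418 for 16–24 h. Cells washed in Krebs buffer (pH 7.4), then loaded with FMP dye for 30 min at 37 °C. Read at room temperature, excitation 530 nm and emission 560 nm, for up to 1 min after substrate addition. Non-substrate inhibitors were preincubated and tested against 30 μM Glu. Seven-concentration curves from maximal responses, duplicate, at least three times.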

[2] = substrate: N[C@@H](CCC(=O)O)C(=O)O; assay: as §1; format: functional, cell-based; outline: as §2
[3] = substrate: N[C@@H](C[C@H](O)C(=O)O)C(=O)O; assay: as §1; format: functional, cell-based; outline: as §2
[4] = substrate: C[C@H](C[C@H](N)C(=O)O)C(=O)O; assay: as §1; format: functional, cell-based; outline: as §2
[5] = molecular target: Excitatory amino acid transporter 3 (Homo sapiens) (UniProt P43005); assay: Binding affinity to human EAAT3 expressed in HEK293 cells in FMP (FLPR) assay
[6] = substrate: N[C@@H](CCC(=O)O)C(=O)O; assay: (§3) Binding affinity to human EAAT3 expressed in HEK293 cells in FMP (FLPR) assay; format: functional, cell-based; outline: as §2
[7] = substrate: N[C@@H](C[C@H](O)C(=O)O)C(=O)O; assay: as §3; format: functional, cell-based; outline: as §2

Protein | Km [1] [µM] | Km [2] [µM] | Km [3] [µM] | Km [4] [µM] | Km [5] [µM] | Km [6] [µM] | Km [7] [µM]
B1 | 1000 | 9.2 | 140 | 13 |  |  | 
B2 |  |  |  |  | 1000 | 25 | 81
